Common to all, as to format: functional
The subject of one assay is Micrococcus luteus. The assay can be described thus: Antibacterial activity against Micrococcus luteus ATCC 10240 assessed as growth inhibition after 18 hr by CLSI broth microdilution method. To be noted: ATCC 10240, 18 h. A digest of the protocol:
(§1)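 Inoculum: 0.5 McFarland suspension (150 × 10^6 CFU/mL) in sterile 0.85 % NaCl, 2 μL into 198 μL Mueller–Hinton broth. Compound stocks in DMSO; twofold dilutions, final 0.24–1,000 μg/mL. Incubated 35 °C, 18 h; OD600 read. MIC taken as lowest concentration with no visible growth. Controls: compound-free broth with DMSO, and bacteria-free compound blanks.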

The next assay has as its system Bacillus cereus. The assay can be described thus: Antibacterial activity against Bacillus cereus ATCC 10876 assessed as growth inhibition after 18 hr by CLSI broth microdilution method. To be noted: ATCC 10876, 18 h. A digest of the protocol:
as §1
Background: Broth dilution looks for growth in wells or tubes with falling amounts of substance.

The next assay relates to Bacillus spizizenii. The assay can be described thus: Antibacterial activity against Bacillus subtilis subsp. spizizenii ATCC 6633 assessed as growth inhibition after 18 hr by CLSI broth microdilution method. To be noted: ATCC 6633, 18 h. An outline of the steps: as §1
The test system of assay [1] is Staphylococcus epidermidis. The assay is described as follows: Antibacterial activity against Staphylococcus epidermidis ATCC 12228 assessed as growth inhibition after 18 hr by CLSI broth microdilution method. To be noted: ATCC 12228, 18 h. A digest of the protocol: as §1
For assay [2], the system named is Staphylococcus aureus. The assay can be described thus: Antibacterial activity against Staphylococcus aureus ATCC 6538 assessed as growth inhibition after 18 hr by CLSI broth microdilution method. To be noted: ATCC 6538, 18 h. A digest of the protocol:
as §1

Assay [3] has as its system Staphylococcus aureus. The assay can be described thus: Antibacterial activity against Staphylococcus aureus ATCC 25923 assessed as growth inhibition after 18 hr by CLSI broth microdilution method. To be noted: ATCC 25923, 18 h. A digest of the protocol: as §1

In brackets after ≈: the same amount, converted by molar mass. Where only a bound is given, the exact number is not on record here.

On to `COc1ccc(-n2c(S)nnc2CSc2nnc(-c3ccccc3)n2-c2ccccc2)cc1`, for which the MIC (usually the lowest concentration that inhibits growth of the organism) was more than 1000 µg/mL in the assay on Micrococcus luteus; 500 µg/mL (≈ 1060 µM) with Bacillus cereus; more than 1000 µg/mL with Bacillus spizizenii; more than 1000 µg/mL in assay [1]; more than 1000 µg/mL in the assay on Staphylococcus aureus [2]; 1000 µg/mL (≈ 2120 µM) with Staphylococcus aureus [3].
Consider `Sc1nnc(CSc2nnc(-c3ccccc3)n2-c2ccccc2)n1-c1ccccc1`, for which the MIC with Micrococcus luteus was more than 1000 µg/mL; in the assay on Bacillus cereus it was 500 µg/mL (≈ 1130 µM); in the assay on Bacillus spizizenii it was more than 1000 µg/mL; in assay [1] it was more than 1000 µg/mL; with Staphylococcus aureus [2], more than 1000 µg/mL; with Staphylococcus aureus [3], 1000 µg/mL (≈ 2260 µM).
As for `O=C(CSc1nnc(-c2ccccc2)n1-c1ccccc1)NNC(=S)NC1CCCCC1`, the MIC in the assay with Micrococcus luteus was 1000 µg/mL (≈ 2140 µM); in the assay on Bacillus cereus, 1000 µg/mL (≈ 2140 µM); in the assay with Bacillus spizizenii, 1000 µg/mL (≈ 2140 µM); in assay [1], more than 1000 µg/mL; with Staphylococcus aureus [2] it was more than 1000 µg/mL; in the assay with Staphylococcus aureus [3], more than 1000 µg/mL.
As for `COc1ccc(CNC(=S)NNC(=O)CSc2nnc(-c3ccccc3)n2-c2ccccc2)cc1`, the MIC in the assay with Micrococcus luteus was determined as 1000 µg/mL (≈ 1980 µM); in the assay on Bacillus cereus it was 1000 µg/mL (≈ 1980 µM); in the assay on Bacillus spizizenii, 500 µg/mL (≈ 991 µM); in assay [1] it was 500 µg/mL (≈ 991 µM); with Staphylococcus aureus [2] it was 1000 µg/mL (≈ 1980 µM); in the assay on Staphylococcus aureus [3] it was 500 µg/mL (≈ 991 µM).
Regarding `CCOC(=O)NC(=S)NNC(=O)CSc1nnc(-c2ccccc2)n1-c1ccccc1`, the MIC in the assay with Micrococcus luteus is 1000 µg/mL (≈ 2190 µM); in the assay with Bacillus cereus it was 500 µg/mL (≈ 1100 µM); in the assay with Bacillus spizizenii, 500 µg/mL (≈ 1100 µM); in assay [1], 1000 µg/mL (≈ 2190 µM); in the assay with Staphylococcus aureus [2], more than 1000 µg/mL; in the assay on Staphylococcus aureus [3], more than 1000 µg/mL.
For the compound `O=C(CSc1nnc(-c2ccccc2)n1-c1ccccc1)NNC(=S)NC(=O)c1ccccc1`, the MIC in the assay with Micrococcus luteus was 125 µg/mL (≈ 256 µM); in the assay with Bacillus cereus it was 125 µg/mL (≈ 256 µM); in the assay with Bacillus spizizenii it was 250 µg/mL (≈ 512 µM); in assay [1], 125 µg/mL (≈ 256 µM); in the assay on Staphylococcus aureus [2], 250 µg/mL (≈ 512 µM); in the assay on Staphylococcus aureus [3], 31.2 µg/mL (≈ 64 µM).
For `C=CCn1c(CSc2nnc(-c3ccccc3)n2-c2ccccc2)n[nH]c1=S`, the MIC (in the assay on Micrococcus luteus; in the assay on Bacillus cereus; in the assay with Bacillus spizizenii; in assay [1]; in the assay with Staphylococcus aureus [2]; in the assay with Staphylococcus aureus [3]) was 1000 µg/mL (≈ 2460 µM) in each case.
For the compound `S=c1[nH]nc(CSc2nnc(-c3ccccc3)n2-c2ccccc2)n1C1CCCCC1`, the MIC with Micrococcus luteus is 250 µg/mL (≈ 557 µM); with Bacillus cereus it was 1000 µg/mL (≈ 2230 µM); in the assay on Bacillus spizizenii, 500 µg/mL (≈ 1110 µM); in assay [1] it was 500 µg/mL (≈ 1110 µM); with Staphylococcus aureus [2] it was 250 µg/mL (≈ 557 µM); in the assay on Staphylococcus aureus [3] it was 500 µg/mL (≈ 1110 µM).
With `S=c1[nH]nc(CSc2nnc(-c3ccccc3)n2-c2ccccc2)n1Cc1ccccc1`, the MIC was 1000 µg/mL (≈ 2190 µM) in the assay with Micrococcus luteus; more than 1000 µg/mL in the assay on Bacillus cereus; more than 1000 µg/mL in the assay with Bacillus spizizenii; 1000 µg/mL (≈ 2190 µM) in assay [1]; 1000 µg/mL (≈ 2190 µM) in the assay with Staphylococcus aureus [2]; 1000 µg/mL (≈ 2190 µM) in the assay with Staphylococcus aureus [3].
In the case of `COc1ccc(Cn2c(CSc3nnc(-c4ccccc4)n3-c3ccccc3)n[nH]c2=S)cc1`, the MIC is more than 1000 µg/mL in the assay on Micrococcus luteus; more than 1000 µg/mL in the assay on Bacillus cereus; more than 1000 µg/mL in the assay on Bacillus spizizenii; more than 1000 µg/mL in assay [1]; 1000 µg/mL (≈ 2050 µM) in the assay on Staphylococcus aureus [2]; more than 1000 µg/mL with Staphylococcus aureus [3].
With `c1ccc(CNc2nnc(CSc3nnc(-c4ccccc4)n3-c3ccccc3)s2)cc1`, the MIC in the assay on Micrococcus luteus was found to be 125 µg/mL (≈ 274 µM); with Bacillus spizizenii, 15.6 µg/mL (≈ 34.2 µM); in assay [1] it was 500 µg/mL (≈ 1100 µM); in the assay with Staphylococcus aureus [3], 250 µg/mL (≈ 548 µM).
In the case of `CO/N=C(\C(=O)N[C@@H]1C(=O)N2C(C(=O)O)=C(COC(N)=O)CS[C@H]12)c1ccco1` [CEFUROXIME], the MIC in the assay on Micrococcus luteus is 0.49 µg/mL (≈ 1.15 µM); with Bacillus cereus, 62.5 µg/mL (≈ 147 µM); in the assay with Bacillus spizizenii it was 0.49 µg/mL (≈ 1.15 µM); in assay [1], 0.24 µg/mL (≈ 0.566 µM); in the assay on Staphylococcus aureus [2] it was 1.95 µg/mL (≈ 4.59 µM); in the assay on Staphylococcus aureus [3], 0.49 µg/mL (≈ 1.15 µM).

For the origin of these results see ChEMBL document CHEMBL3044844, “Synthesis and antimicrobial evaluation of some novel 1,2,4-triazole and 1,3,4-thiadiazole derivatives” (2013).
